Measurements published in ChEMBL document CHEMBL1156767, “Indol-3-ylcycloalkyl ketones: effects of N1 substituted indole side chain variations on CB(2) cannabinoid receptor activity” (J Med Chem, 2010).

Assays:
[1] = target: Cannabinoid receptor 1 (Homo sapiens, UniProt P21554); assay: Displacement of [3H]CP-55940 from human recombinant CB1 receptor expressed in CHO cells; format: cell-based; conditions: read-out: Ki
[2] = species on record: Homo sapiens; assay: Selectivity ratio of Ki for human recombinant CB1 receptor to Ki for human recombinant CB2 receptor
In short: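 Membranes were from HEK cells stably expressing human CB2 and CHO cells stably expressing human CB1. Competition was run against 0.5 nM [3H]CP-55,940 in 50 mM Tris-HCl pH 7.4, 2.5 mM EDTA, 5 mM MgCl2, 0.05% fatty-acid-free BSA, for 90 min at 30 °C, then filtered. Nonspecific binding was set with 10 μM unlabeled CP-55,940. Ki came from one-site fits. Mean ± SEM, ≥3 experiments in duplicate.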

[3] = target: T1, Cannabinoid receptor 2 (Homo sapiens, UniProt P34972); assay: Agonist activity at human recombinant CB2 receptor expressed in HEK293 cells coexpressing Galphaq/o5 assessed as calcium mobilization by FLIPR assay; format: functional, cell-based
In short: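 HEK cells stably coexpressing human CB2 and chimeric Gαq/o5 were seeded at 75 000 cells/well the day before and loaded with no-wash calcium dye. Mean ± SEM, ≥3 experiments in duplicate.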

[4] = target: T1, Cannabinoid receptor 2; assay: Agonist activity at human recombinant CB2 receptor expressed in HEK293 cells coexpressing Galphaq/o5 assessed as calcium mobilization by FLIPR assay relative to CP-55940; format: functional, cell-based
In short: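 HEK cells stably coexpressing human CB2 and chimeric Gαq/o5 were seeded at 75 000 cells/well the day before and loaded with no-wash calcium dye. […] Mean ± SEM, ≥3 experiments in duplicate.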

[5] = target: T1, Cannabinoid receptor 2; assay: Displacement of [3H]CP-55940 from human recombinant CB2 receptor expressed in HEK293 cells; format: cell-based

Sequence of Cannabinoid receptor 1 (P21554 whole entry): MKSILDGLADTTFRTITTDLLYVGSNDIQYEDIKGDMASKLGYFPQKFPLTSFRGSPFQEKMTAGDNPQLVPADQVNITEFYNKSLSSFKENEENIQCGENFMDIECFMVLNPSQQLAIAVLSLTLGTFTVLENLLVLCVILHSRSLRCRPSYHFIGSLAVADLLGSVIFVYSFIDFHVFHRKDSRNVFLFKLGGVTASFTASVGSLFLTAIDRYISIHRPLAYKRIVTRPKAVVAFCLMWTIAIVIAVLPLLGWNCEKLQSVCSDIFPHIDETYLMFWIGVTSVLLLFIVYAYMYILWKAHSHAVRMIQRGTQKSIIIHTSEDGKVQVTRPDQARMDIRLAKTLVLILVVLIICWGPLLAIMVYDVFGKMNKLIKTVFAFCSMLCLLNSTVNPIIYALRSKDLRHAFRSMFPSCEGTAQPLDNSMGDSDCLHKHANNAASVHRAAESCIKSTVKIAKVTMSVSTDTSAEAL
T1 sequence (P34972 whole entry): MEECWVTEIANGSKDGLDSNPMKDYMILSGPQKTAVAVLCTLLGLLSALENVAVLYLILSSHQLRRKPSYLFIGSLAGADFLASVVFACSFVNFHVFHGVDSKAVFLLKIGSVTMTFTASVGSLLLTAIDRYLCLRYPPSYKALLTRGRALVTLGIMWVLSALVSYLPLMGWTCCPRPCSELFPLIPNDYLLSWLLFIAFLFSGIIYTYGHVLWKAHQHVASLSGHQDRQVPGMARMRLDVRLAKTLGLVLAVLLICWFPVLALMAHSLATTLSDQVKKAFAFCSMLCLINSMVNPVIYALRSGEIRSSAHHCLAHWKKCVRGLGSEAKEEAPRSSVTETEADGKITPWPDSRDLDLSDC

Row | SMILES | Ki [1] | Ratio Ki [2] | EC50 [3] | Activity [4] | Ki ([5]; read-out: Ki) | Ki ([5]; read-out: pKi (converted))
1 | CC1(C)C(C(=O)c2cn(Cc3cccnc3)c3ccccc23)C1(C)C | 2030 nM | 68 | 75 nM | 103% | 30 nM | –
2 | CC1(C)C(C(=O)c2cn(CCN3CCCC3=O)c3ccccc23)C1(C)C | > 10000 nM | > 182 | 55 nM | 97% | 55 nM | 53.7 nM
3 | O=C(c1cn(CC2CCOCC2)c2ccccc12)C12CC3CC(CC1C3)C2 | 73 nM | 35 | 7 nM | 93% | 2.1 nM | –
4 | CC1(C)C(C(=O)c2cn(CCN3CCCCC3)c3ccccc23)C1(C)C | 556 nM | 242 | 56 nM | 93% | 2.3 nM | –
5 | CC1(C(=O)c2cn(CC3CCOCC3)c3ccccc23)CC(F)(F)C1(F)F (configuration not stated) | 1450 nM | 31 | 197 nM | 46% | 47 nM | –
6 | CC1(C)C(C(=O)c2cn(CCN3CCCCCC3)c3ccccc23)C1(C)C | 790 nM | 30 | 1020 nM | 49% | 26 nM | –
7 | CC1(C)C(C(=O)c2cn(CCN3C(=O)CCC3=O)c3ccccc23)C1(C)C | > 10000 nM | > 59 | 77 nM | 34% | 170 nM | –
8 | CCCn1cc(C(=O)C2C(C)(C)C2(C)C)c2ccccc21 | 4300 nM | 467 | 36 nM | 114% | 9.2 nM | –
9 | O=C(c1cn(CC2CCOCC2)c2ccccc12)C1CCCC1 | 131 nM | 12 | 20 nM | 64% | 11 nM | –
10 | CC1(C)C(C(=O)c2cn(CCO)c3ccccc23)C1(C)C | > 10000 nM | > 179 | 440 nM | 85% | 56 nM | –
11 | CC1(C(=O)c2cn(CC3CCOCC3)c3ccccc23)CC1(Cl)Cl (configuration not stated) | 3360 nM | 19 | 782 nM | 32% | 181 nM | –
12 | CC1(C)C(C(=O)c2cn(Cc3ccccc3)c3ccccc23)C1(C)C | 210 nM | 26 | 93 nM | 59% | 8.2 nM | –
13 | COC(=O)CCn1cc(C(=O)C2C(C)(C)C2(C)C)c2ccccc21 | 1830 nM | 631 | 17 nM | 109% | 2.9 nM | –
14 | CC1(C)C(C(=O)c2cn(CCc3ccncc3)c3ccccc23)C1(C)C | 2200 nM | 71 | 162 nM | 100% | 31 nM | –
15 | CC1(C)C(C(=O)c2cn(CCCC(F)(F)F)c3ccccc23)C1(C)C | 15 nM | 167 | 6 nM | 104% | 0.09 nM | –
16 | O=C(c1cn(CCN2CCOCC2)c2ccccc12)C1CCCCC1 | 1630 nM | 12 | 86 nM | 44% | 138 nM | –
17 | O=C(c1cn(CCN2CCOCC2)c2ccccc12)C12CC3CC(CC1C3)C2 | > 10000 nM | > 435 | 68 nM | 66% | 23 nM | –
18 | CC(=O)CCCCn1cc(C(=O)C2C(C)(C)C2(C)C)c2ccccc21 | 380 nM | 384 | 6 nM | 89% | 0.99 nM | –
19 | CC1(C)C(C(=O)c2cn(CCc3nsc(Cl)n3)c3ccccc23)C1(C)C | 4200 nM | 506 | 109 nM | 97% | 8.3 nM | –

Row | SMILES | Ki [1] | Ratio Ki [2] | EC50 [3] | Activity [4] | Ki ([5]; read-out: Ki) | Ki ([5]; read-out: pKi (converted))
20 | CC1(C)C(C(=O)c2cn(CC3OCCO3)c3ccccc23)C1(C)C | 280 nM | 280 | 7 nM | 133% | 1 nM | –
21 | CCCCCn1cc(C(=O)C2C(C)(C)C2(C)C)c2ccccc21 | 150 nM | 83 | 29 nM | 93% | 1.8 nM | –
22 | CC[C@H]1CC[C@H](C(=O)c2cn(CCN3CCOCC3)c3ccccc23)CC1 | 616 nM | 39 | 85 nM | 59% | 16 nM | –
23 | Cc1ncsc1CCn1cc(C(=O)C2C(C)(C)C2(C)C)c2ccccc21 | 2000 nM | 111 | 49 nM | 49% | 18 nM | –
24 | CC1(C)C(C(=O)c2cn(CCc3ccsc3)c3ccccc23)C1(C)C | 148 nM | 82 | 70 nM | 108% | 1.8 nM | –
25 | COCCn1cc(C(=O)C2C(C)(C)C2(C)C)c2ccccc21 | 710 nM | 229 | 14 nM | 117% | 3.1 nM | –
26 | CC1(C)C(C(=O)c2cn(CCC3CCOCC3)c3ccccc23)C1(C)C | 92 nM | 33 | 15 nM | 90% | 2.8 nM | –
27 | CN1CCCCC1Cn1cc(C(=O)C2C(C)(C)C2(C)C)c2ccccc21 (configuration not stated) | 5.5 nM | 11 | 628 nM | 48% | 0.48 nM | –
28 | CC1(C)C(C(=O)c2cn(CCc3cccnc3)c3ccccc23)C1(C)C | > 10000 nM | > 500 | 62 nM | 78% | 20 nM | –
29 | CC1(C)C(C(=O)c2cn(CC3CCOC3)c3ccccc23)C1(C)C (configuration not stated) | 630 nM | 4500 | 6 nM | 102% | 0.14 nM | 0.49 nM
30 | O=C(c1cn(CCN2CCOCC2)c2ccccc12)C1CCCCCC1 | 362 nM | 33 | 31 nM | 48% | 11 nM | –
31 | CCCCn1cc(C(=O)C2C(C)(C)C2(C)C)c2ccccc21 | 91 nM | 46 | 5 nM | 102% | 2 nM | –
32 | CC1(C)C(C(=O)c2cn(C[C@H]3CCCO3)c3ccccc23)C1(C)C | 720 nM | 189 | 11 nM | 99% | 3.8 nM | –
33 | CC1(C)C(C(=O)c2cn(CCc3cccs3)c3ccccc23)C1(C)C | 700 nM | 250 | 96 nM | 86% | 2.8 nM | –
34 | CC1(C)C(C(=O)c2cn(CCc3ccccn3)c3ccccc23)C1(C)C | 1900 nM | 28 | 542 nM | 59% | 68 nM | –
35 | O=C(c1cn(CCN2CCOCC2)c2ccccc12)[C@@H]1CC12CCCCC2 | 3060 nM | 87 | 42 nM | 50% | 35 nM | –
36 | CSCCCCn1cc(C(=O)C2C(C)(C)C2(C)C)c2ccccc21 | 39 nM | 98 | 22 nM | 74% | 0.4 nM | –
37 | CC1(C)C(C(=O)c2cn(CCn3cccc3)c3ccccc23)C1(C)C | 310 nM | 172 | 54 nM | 97% | 1.8 nM | –
38 | CN(C)CCn1cc(C(=O)C2C(C)(C)C2(C)C)c2ccccc21 | > 10000 nM | > 5260 | 35 nM | 105% | 1.9 nM | –
